Key:
[1] = biological target: Cholinesterase (Equus caballus) (UniProt P81908); assay: Inhibition of horse serum BChE at 0.781 ug using butyrylthiocholine chloride as substrate preincubated for 15 mins followed by substrate addition measured every 5 mins for 15 mins by spectrophotometric method relative to control
Summary of the method: (§1)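 Ellman colorimetric assay. Compound in methanol (10 µl) was mixed with 150 µl 100 mM sodium phosphate pH 8.0 and BChE (6.85 x10-3 U) and held 15 min at 25 °C. DTNB (0.5 mM) was added, then butyrylthiocholine chloride (0.2 mM) to start the reaction. A412 read every 5 min for 15 min, in triplicate. Percent inhibition = (E−S)/E×100 against a methanol blank.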

[2] = biological target: Cholinesterase (Equus caballus) (UniProt P81908); assay: Inhibition of horse serum BChE at 3.125 ug using butyrylthiocholine chloride as substrate preincubated for 15 mins followed by substrate addition measured every 5 mins for 15 mins by spectrophotometric method relative to control; summary of the method: as §1
[3] = biological target: Cholinesterase (Equus caballus) (UniProt P81908); assay: Inhibition of horse serum BChE at 25 ug using butyrylthiocholine chloride as substrate preincubated for 15 mins followed by substrate addition measured every 5 mins for 15 mins by spectrophotometric method relative to control; summary of the method: as §1
[4] = biological target: Cholinesterase (Equus caballus) (UniProt P81908); assay: Inhibition of horse serum BChE at 0.391 ug using butyrylthiocholine chloride as substrate preincubated for 15 mins followed by substrate addition measured every 5 mins for 15 mins by spectrophotometric method relative to control; summary of the method: as §1
[5] = biological target: Cholinesterase (Equus caballus) (UniProt P81908); assay: Inhibition of horse serum BChE at 1.563 ug using butyrylthiocholine chloride as substrate preincubated for 15 mins followed by substrate addition measured every 5 mins for 15 mins by spectrophotometric method relative to control; summary of the method: as §1
[6] = biological target: Acetylcholinesterase (Electrophorus electricus) (UniProt O42275); assay: Inhibition of electric eel AChE at 0.006 ug using acetylthiocholine iodide as substrate preincubated for 15 mins followed by substrate addition measured every 5 mins for 15 mins by spectrophotometric method relative to control
Summary of the method: as §1, with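 “AChE (5.32” for “BChE (6.85”, “acetylthiocholine iodide (0.71” for “butyrylthiocholine chloride (0.2”, “Thiolate formation” for “A412”, “read at 412 nm” for “read”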

[7] = biological target: Cholinesterase (Equus caballus, UniProt P81908); assay: Inhibition of horse serum BChE using butyrylthiocholine chloride as substrate preincubated for 15 mins followed by substrate addition measured every 5 mins for 15 mins by spectrophotometric method
Summary of the method: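 BChE (6.85 x10-3 U) in 100 mM sodium phosphate pH 8.0 was preincubated 15 min at 25 °C with compound at several concentrations in methanol. DTNB (0.5 mM) and butyrylthiocholine chloride (0.2 mM) were then added. A412 read every 5 min for 15 min. IC50 derived from percent inhibition versus a methanol blank; mean ± SD of triplicates.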

[8] = biological target: Cholinesterase (Equus caballus) (UniProt P81908); assay: Inhibition of horse serum BChE at 12.5 ug using butyrylthiocholine chloride as substrate preincubated for 15 mins followed by substrate addition measured every 5 mins for 15 mins by spectrophotometric method relative to control
Summary of the method: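 Ellman colorimetric assay. DTNB (0.5 mM) was added, then butyrylthiocholine chloride (0.2 mM) to start the reaction. A412 read every 5 min for 15 min, in triplicate. Percent inhibition = (E−S)/E×100 against a methanol blank.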

[9] = Selectivity ratio of IC50 for horse serum BChE to IC50 for electric eel AChE
[10] = biological target: Acetylcholinesterase (Electrophorus electricus, UniProt O42275); assay: Inhibition of electric eel AChE using acetylthiocholine iodide as substrate preincubated for 15 mins followed by substrate addition measured every 5 mins for 15 mins by spectrophotometric method
[11] = biological target: Cholinesterase (Equus caballus) (UniProt P81908); assay: Inhibition of horse serum BChE at 6.25 ug using butyrylthiocholine chloride as substrate preincubated for 15 mins followed by substrate addition measured every 5 mins for 15 mins by spectrophotometric method relative to control; summary of the method: as §1
[12] = biological target: Acetylcholinesterase (Electrophorus electricus) (UniProt O42275); assay: Inhibition of electric eel AChE at 0.012 ug using acetylthiocholine iodide as substrate preincubated for 15 mins followed by substrate addition measured every 5 mins for 15 mins by spectrophotometric method relative to control
Summary of the method: as §1, with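 “AChE (5.32” for “BChE (6.85”, “acetylthiocholine iodide (0.71” for “butyrylthiocholine chloride (0.2”, “Thiolate formation” for “A412”, “read at 412 nm” for “read”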

Sequence of Cholinesterase (Equus caballus) (P81908 whole entry): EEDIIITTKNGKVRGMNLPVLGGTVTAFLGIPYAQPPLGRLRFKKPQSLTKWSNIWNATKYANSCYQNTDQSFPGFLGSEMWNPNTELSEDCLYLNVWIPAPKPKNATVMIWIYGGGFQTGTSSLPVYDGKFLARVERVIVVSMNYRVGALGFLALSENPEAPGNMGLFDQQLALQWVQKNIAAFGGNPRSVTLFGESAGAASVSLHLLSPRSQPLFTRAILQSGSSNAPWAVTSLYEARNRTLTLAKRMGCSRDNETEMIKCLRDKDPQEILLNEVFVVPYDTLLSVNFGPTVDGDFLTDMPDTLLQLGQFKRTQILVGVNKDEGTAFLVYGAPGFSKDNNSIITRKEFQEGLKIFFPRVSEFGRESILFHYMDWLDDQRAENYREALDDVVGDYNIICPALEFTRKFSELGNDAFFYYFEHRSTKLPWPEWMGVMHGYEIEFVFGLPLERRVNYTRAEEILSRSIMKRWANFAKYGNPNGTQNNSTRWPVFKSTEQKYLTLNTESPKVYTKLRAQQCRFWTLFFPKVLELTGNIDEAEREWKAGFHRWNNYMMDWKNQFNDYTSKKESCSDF
Sequence of Cholinesterase (P81908 whole entry): as above
Sequence of Acetylcholinesterase (Electrophorus electricus) (O42275 24-633 limits assumed): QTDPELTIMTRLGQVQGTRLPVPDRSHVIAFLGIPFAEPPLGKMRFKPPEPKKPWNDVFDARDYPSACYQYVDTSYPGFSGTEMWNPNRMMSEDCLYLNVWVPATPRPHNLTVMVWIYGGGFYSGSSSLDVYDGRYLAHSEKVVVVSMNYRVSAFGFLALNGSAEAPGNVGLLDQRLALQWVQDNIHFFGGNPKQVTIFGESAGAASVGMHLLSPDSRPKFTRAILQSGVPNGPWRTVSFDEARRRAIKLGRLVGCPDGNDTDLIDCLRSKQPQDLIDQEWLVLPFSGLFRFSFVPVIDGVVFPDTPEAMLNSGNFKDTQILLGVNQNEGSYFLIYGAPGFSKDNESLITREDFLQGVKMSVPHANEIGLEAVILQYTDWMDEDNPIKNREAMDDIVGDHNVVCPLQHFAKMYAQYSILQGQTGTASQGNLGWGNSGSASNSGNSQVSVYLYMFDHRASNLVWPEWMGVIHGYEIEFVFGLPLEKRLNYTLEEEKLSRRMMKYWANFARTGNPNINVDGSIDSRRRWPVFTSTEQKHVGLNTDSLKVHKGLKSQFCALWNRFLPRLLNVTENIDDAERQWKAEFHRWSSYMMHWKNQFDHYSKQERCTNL
Sequence of Acetylcholinesterase (O42275 whole entry): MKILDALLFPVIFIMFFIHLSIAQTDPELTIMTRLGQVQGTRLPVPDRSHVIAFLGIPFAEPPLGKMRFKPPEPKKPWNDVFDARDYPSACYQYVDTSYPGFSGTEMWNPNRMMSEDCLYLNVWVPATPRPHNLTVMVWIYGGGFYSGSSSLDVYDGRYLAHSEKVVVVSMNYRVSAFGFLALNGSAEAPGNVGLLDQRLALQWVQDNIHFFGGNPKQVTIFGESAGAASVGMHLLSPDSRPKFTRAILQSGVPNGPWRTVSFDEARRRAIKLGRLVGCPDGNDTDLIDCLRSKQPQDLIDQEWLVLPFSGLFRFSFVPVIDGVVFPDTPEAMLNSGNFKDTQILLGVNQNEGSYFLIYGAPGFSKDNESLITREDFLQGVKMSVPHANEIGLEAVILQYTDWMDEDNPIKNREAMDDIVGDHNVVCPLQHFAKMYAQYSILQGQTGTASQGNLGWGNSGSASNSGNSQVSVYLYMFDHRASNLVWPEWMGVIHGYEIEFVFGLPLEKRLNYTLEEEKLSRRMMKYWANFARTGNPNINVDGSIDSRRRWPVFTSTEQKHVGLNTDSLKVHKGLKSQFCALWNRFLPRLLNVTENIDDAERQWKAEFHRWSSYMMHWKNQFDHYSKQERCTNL

Structure (SMILES): COc1ccc2c3c1O[C@H]1C[C@@H](O)C=C[C@@]31CCN(C)C2
- inhibition [1]: 21%
- inhibition [2]: 63.9%
- inhibition [3]: 97%
- inhibition [4]: 11.1%
- inhibition [5]: 55.2%

Structure (SMILES): Cc1[nH]nc2c1C(c1cccnc1)c1c(nc3c(c1N)CCCC3)O2 (stereo not given)
- inhibition [1]: 41.6%
- inhibition [2]: 57.1%
- inhibition [6]: 6.61%
- IC50 [7]: 4.26 µM
- inhibition [8]: 74.2%
- inhibition [3]: 84.8%
- Ratio IC50 [9]: 12.9
- inhibition [4]: 18.2%
- IC50 [10]: 330 nM
- inhibition [11]: 72%
- inhibition [5]: 53.9%
- inhibition [12]: 13.1%

Structure (SMILES): Cc1[nH]nc2c1C(c1cc([N+](=O)[O-])ccc1Cl)c1c(nc3c(c1N)CCCC3)O2 (stereo not given)
- inhibition [1]: 10.2%
- inhibition [2]: 21.6%
- IC50 [7]: 2.5 µM
- inhibition [8]: 54.2%
- inhibition [3]: 71.9%
- Ratio IC50 [9]: 2.4
- inhibition [4]: 5.53%
- IC50 [10]: 1040 nM
- inhibition [11]: 35.6%
- inhibition [5]: 13.9%

Structure (SMILES): Cc1[nH]nc2c1C(c1ccccc1)c1c(nc3c(c1N)CCCC3)O2 (stereo not given)
- inhibition [1]: 10.7%
- inhibition [2]: 23.9%
- IC50 [7]: 36 µM
- inhibition [8]: 52.5%
- inhibition [3]: 72.9%
- Ratio IC50 [9]: 29.3
- inhibition [4]: 5.38%
- IC50 [10]: 1230 nM
- inhibition [11]: 30.7%
- inhibition [5]: 13.6%

Structure (SMILES): Cc1[nH]nc2c1C(c1ccc(-c3ccccc3)cc1)c1c(nc3c(c1N)CCCC3)O2 (stereo not given)
- inhibition [6]: 34.4%
- IC50 [7]: > 61.2 µM
- inhibition [8]: 14.1%
- inhibition [3]: 20.6%
- Ratio IC50 [9]: > 1390
- IC50 [10]: 44 nM
- inhibition [11]: 11.8%
- inhibition [12]: 43%

Structure (SMILES): COc1ccc2ccccc2c1C1c2c(n[nH]c2C)Oc2nc3c(c(N)c21)CCCC3 (stereo not given)
- inhibition [1]: 7.31%
- inhibition [2]: 47.9%
- inhibition [6]: 12.6%
- IC50 [7]: 11.3 µM
- inhibition [8]: 63%
- inhibition [3]: 70%
- Ratio IC50 [9]: 87.3
- inhibition [4]: 2.86%
- IC50 [10]: 130 nM
- inhibition [11]: 51.9%
- inhibition [5]: 25.1%
- inhibition [12]: 16.1%

Structure (SMILES): COc1ccc(C2c3c(n[nH]c3C)Oc3nc4c(c(N)c32)CCCC4)c(OC)c1 (stereo not given)
- inhibition [1]: 17.8%
- inhibition [2]: 43%
- IC50 [7]: 31.1 µM
- inhibition [8]: 62.8%
- inhibition [3]: 80.8%
- Ratio IC50 [9]: 120
- IC50 [10]: 260 nM
- inhibition [11]: 55.8%
- inhibition [5]: 37.1%

Structure (SMILES): Cc1[nH]nc2c1C(c1ccc(Br)cc1)c1c(nc3c(c1N)CCCC3)O2 (stereo not given)
- inhibition [1]: 17.4%
- inhibition [2]: 43.1%
- IC50 [7]: 11.6 µM
- inhibition [8]: 60.5%
- inhibition [3]: 69.9%
- Ratio IC50 [9]: 6.47
- inhibition [4]: 13.1%
- IC50 [10]: 1800 nM
- inhibition [11]: 58.5%
- inhibition [5]: 37.9%

Structure (SMILES): Cc1[nH]nc2c1C(c1ccc([N+](=O)[O-])cc1)c1c(nc3c(c1N)CCCC3)O2 (stereo not given)
- inhibition [1]: 37.9%
- inhibition [2]: 75.1%
- IC50 [7]: 2.73 µM
- inhibition [8]: 92.6%
- inhibition [3]: 93.2%
- Ratio IC50 [9]: 0.47
- inhibition [4]: 24.9%
- IC50 [10]: 5800 nM
- inhibition [11]: 90.3%
- inhibition [5]: 66.8%

Structure (SMILES): Cc1ccc(C2c3c(n[nH]c3C)Oc3nc4c(c(N)c32)CCCC4)c(C)c1 (stereo not given)
- inhibition [2]: 13.3%
- IC50 [7]: 39 µM
- inhibition [8]: 49.7%
- inhibition [3]: 51.9%
- Ratio IC50 [9]: 135
- IC50 [10]: 290 nM
- inhibition [11]: 44.8%

Structure (SMILES): Cc1[nH]nc2c1C(c1c(Cl)cccc1[N+](=O)[O-])c1c(nc3c(c1N)CCCC3)O2 (stereo not given)
- inhibition [1]: 52.1%
- inhibition [2]: 85.3%
- IC50 [7]: 1.84 µM
- inhibition [8]: 94.3%
- inhibition [3]: 98.7%
- Ratio IC50 [9]: 1.04
- inhibition [4]: 37.6%
- IC50 [10]: 1770 nM
- inhibition [11]: 86.5%
- inhibition [5]: 66.2%

Structure (SMILES): Cc1[nH]nc2c1C(c1ccc(Cl)cc1)c1c(nc3c(c1N)CCCC3)O2 (stereo not given)
- inhibition [1]: 23%
- inhibition [2]: 27.9%
- IC50 [7]: > 68.2 µM
- inhibition [8]: 45.8%
- inhibition [3]: 46.9%
- Ratio IC50 [9]: > 41
- inhibition [4]: 20.8%
- IC50 [10]: 1660 nM
- inhibition [11]: 31.7%
- inhibition [5]: 23.4%

Structure (SMILES): CSc1ccc(C2c3c(n[nH]c3C)Oc3nc4c(c(N)c32)CCCC4)cc1 (stereo not given)
- inhibition [1]: 10.1%
- inhibition [2]: 31%
- inhibition [6]: 30.4%
- IC50 [7]: > 66 µM
- inhibition [8]: 44.5%
- inhibition [3]: 46.7%
- Ratio IC50 [9]: > 1140
- inhibition [4]: 0.11%
- IC50 [10]: 58 nM
- inhibition [11]: 36.6%
- inhibition [5]: 23.7%
- inhibition [12]: 36.9%

— ChEMBL document CHEMBL4118265, “A cascade synthesis, in vitro cholinesterases inhibitory activity and docking studies of novel Tacrine-pyranopyrazole derivatives” (Bioorg Med Chem Lett, 2018)
